Rows were chosen to be rich in hits. Some 9.6% of all compounds tested hit in one or more screens of this group.
TNAP act hiacc: activators of human TNAP at high phosphate acceptor concentration; purified TNAP, CDP-star luminescence, 1 M DEA, 30 min; active compounds read high; 0 = EDTA background, 1 = DMSO-only activity; 200,000 tested, under 10 active; P05186; activation factor at 20 µM;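 active means activation factor at least 2 at 20 µM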
Target sequence (P05186 whole entry, looked up): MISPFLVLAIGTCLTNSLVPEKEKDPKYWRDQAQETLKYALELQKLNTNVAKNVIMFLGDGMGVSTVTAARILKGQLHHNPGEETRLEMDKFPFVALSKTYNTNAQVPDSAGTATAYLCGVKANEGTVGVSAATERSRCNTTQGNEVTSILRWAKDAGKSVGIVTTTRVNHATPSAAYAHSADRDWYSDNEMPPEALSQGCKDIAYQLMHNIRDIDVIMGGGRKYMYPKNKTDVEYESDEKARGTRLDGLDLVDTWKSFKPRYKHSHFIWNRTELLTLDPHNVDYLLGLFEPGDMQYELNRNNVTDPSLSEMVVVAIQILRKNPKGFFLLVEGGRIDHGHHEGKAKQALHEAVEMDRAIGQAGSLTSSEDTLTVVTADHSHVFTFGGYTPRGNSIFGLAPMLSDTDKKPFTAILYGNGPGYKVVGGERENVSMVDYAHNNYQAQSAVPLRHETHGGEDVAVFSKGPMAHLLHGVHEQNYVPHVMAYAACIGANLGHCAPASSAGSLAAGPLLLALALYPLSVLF
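system = human TNAP | amount = enzyme diluted 1/800 final | reagent = 100 µM CDP-star substrate | signal = luminescent substrate turnover signal | dosing = one dose, 20 µM | benchmarks = EDTA negative control, DMSO positive control | measure = activation factor | timing = 30 min reaction, room temperature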
HCT116 bCat-KO: beta-catenin-lacking colon tumor cell growth suppression; HCT116 beta-catenin knockout viability, CellTiter-Glo, 60 h; active compounds read low; viability, % at 10 µM; 1.5% of 140,000 active; AID 818;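 active means viability at or under a set limit, the compound median less 4 SD, cut at about 6% in these data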
L major viab: Leishmania major promastigote growth inhibition; inhibition, % at 10 µM; Leishmania major promastigotes, resazurin fluorescence viability; 9% of 200,000 active; in the data active means inhibition above about 50%;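 further: promastigotes grown with compound for 44 hours at 28 °C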
TNAP inh hi DEA: TNAP (human) inhibition, high acceptor; P05186; purified TNAP, CDP-star luminescence, 1 M DEA; inhibition, % at 20 µM; 0.03% of 200,000 active; AID 1135;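 active means over 50% inhibition of tissue-nonspecific alkaline phosphatase at 20 µM in the single-dose screen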
TNAP inh no acc: inhibitors of human TNAP without phosphate acceptor; P05186; purified TNAP, CDP-star luminescence, 30 min; inhibition, % at 20 µM; 0.26% of 200,000 active;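 active means tissue-nonspecific alkaline phosphatase inhibition above about 50% at 20 µM in the single-dose screen, limit read from the data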
HCT116 PTEN-null: PTEN-deleted cell growth suppression; HCT116 PTEN-null viability, CellTiter-Glo, 60 h; active compounds read low; viability, % at 10 µM; 1.2% of 140,000 active;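 active means viability at or below a set limit, 4 SD under the median of all tested compounds, cut at about 3.7% in these data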;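 further: PTEN knockout HCT116 line with beta catenin targeted HCT116 as companion control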
Of the large screens only hits and unclear results are named; the others gave an inactive call.

O=C(Cc1cn(Cc2cccc(Cl)c2)c2ccccc12)N1CCCC1	L major viab 99
O=C(c1ccc(Cl)cc1)c1oc2ccccc2c1CS(=O)c1ccccc1 (stereo unspecified)	none
O=C(NC12CC3CC(CC(C3)C1)C2)c1ccc(-c2ccc(Cl)cc2)o1	L major viab 92.1
O=C(NC1CCCC1)C(c1ccc(F)cc1)N(Cc1ccccc1Cl)C(=O)CCl (stereo unspecified)	L major viab 98
COc1ccccc1-c1nnc2sc(COc3ccc(Cl)cc3)nn12	none
CCOc1ccc(/C=C2\SC(=O)N(CCNC(=O)C3COc4ccccc4O3)C2=O)cc1OC (stereo unspecified)	L major viab 70.9
COc1cccc(/C=C/C(=C2/C(=O)N(c3ccccc3)N=C2C)c2ccc(Br)cc2)c1OC	L major viab 100
Cc1cccc2cc(CN(Cc3ccc(F)cc3)Cc3nnnn3C3CCCC3)c(=O)[nH]c12	none
Cc1cc(C)nc(N/N=C/c2cccc3ccccc23)n1	none
CCOC(=O)N1CCN(CC(O)c2ccc3cc[nH]c3c2)CC1 (stereo unspecified)	L major viab 70.2
Cc1ccc(/C=C(\NC(=O)c2ccccc2)C(=O)N2CCCC2C(=O)O)cc1 (stereo unspecified)	none (no result: HCT116 bCat-KO, HCT116 PTEN-null)
Cc1cccc(NC(=S)N(CCCN2CCOCC2)C(C)c2cc3ccccc3o2)c1 (stereo unspecified)	L major viab 81 (no result: HCT116 bCat-KO, HCT116 PTEN-null)
COC(=O)c1ccc(N=c2sc(C(=O)OC)cc(=O)n2C)cc1	none (no result: HCT116 bCat-KO, HCT116 PTEN-null)
O=c1c2ccccc2c(C=Nc2cccc(O)c2)c(O)n1-c1ccc2c(c1)OCO2	HCT116 bCat-KO 3.7
O=C(N/N=C/c1cc([N+](=O)[O-])ccc1N1CCCCCC1)c1ccccn1	L major viab 60 (no result: HCT116 bCat-KO, HCT116 PTEN-null)
O=C(C[n+]1cccc2ccccc21)c1ccc(NC(=O)c2ccccc2)cc1	none (no result: HCT116 bCat-KO, HCT116 PTEN-null)
O=C(COc1nc2ccccc2nc1N1CCOCC1)Nc1ccc(S(=O)(=O)N2CCCC2)cc1	L major viab 66.7
C=CCN1C(c2ccccc2)=CS/C1=C(/C#N)c1nnc(N2CCOCC2)n1-c1ccccc1	L major viab 74
CC1=NN(C(=S)Nc2ccccc2)C(C)(C)C1	none (no result: HCT116 bCat-KO, HCT116 PTEN-null)
COc1cc(NC(=S)NCCN2CCOCC2)cc(OC)c1	none
Cc1cccc2c(SCC(=O)NCC3CCCO3)nc(-c3ccc(F)cc3)nc12 (stereo unspecified)	none
Cc1cc(C)cc(C(=O)NCC(=O)OCC(=O)c2cc(C)n(CC(F)(F)F)c2C)c1	none
O=C(CCSc1nnc(-c2ccco2)o1)Nc1ccc(F)cc1	none (no result: HCT116 bCat-KO, HCT116 PTEN-null)
CCOC(=O)N1CCC(NCCNC(=O)c2ccccc2)CC1	L major viab 77
Cc1ccc(-n2nnc3c(SCC(=O)NCC4CCCO4)ncnc32)cc1 (stereo unspecified)	L major viab 86
Cc1cc2ccccc2n1CCNC(=O)c1ccc(Br)o1	none (no result: HCT116 bCat-KO, HCT116 PTEN-null)
CCC1(C)Cc2ccccc2-c2nc(NCCO)n(-c3ccc(C)cc3)c(=O)c21 (stereo unspecified)	L major viab 63
Cc1ccc(NC(=O)/C=C/c2ccc([N+](=O)[O-])s2)c(C)c1	HCT116 bCat-KO 2.6, HCT116 PTEN-null 1.1
COc1ccc(N=C2C(=O)N3c4c(cccc42)C(C)=CC3(C)C)cc1	L major viab 97
CC(=O)Nc1ccc(NC(=O)Nc2ccc3c(c2)N(C)C(=O)CS3)cc1	none (no result: HCT116 bCat-KO, HCT116 PTEN-null)
CCOC(=O)c1nc(NCc2ccccc2)c2ccccc2n1	L major viab 52.3 (no result: HCT116 bCat-KO, HCT116 PTEN-null)
COc1ccc(N=C2SC(CC(=O)Nc3ccccc3)C(=O)N2CC2CCCO2)cc1 (stereo unspecified)	L major viab 63
Cc1cc(NC(=O)CCSc2ccccc2)no1	none (no result: HCT116 bCat-KO, HCT116 PTEN-null)
Cc1cc(Cl)n2c(nc3ccccc32)c1C#N	L major viab 100.5 (no result: HCT116 bCat-KO, HCT116 PTEN-null)
CC(C1CC2CCC1C2)n1c(COc2ccccc2F)nnc1SCC(N)=O (stereo unspecified)	none
Cc1cc(NN)nc2ccc(Cl)cc12	none (no result: HCT116 bCat-KO, HCT116 PTEN-null)
C(#Cc1ccccc1)C[N+]1(CC#Cc2ccccc2)CCCCC1	L major viab 100 (no result: HCT116 bCat-KO, HCT116 PTEN-null)
CCn1c(Cc2ccccc2)nnc1SCc1cccc(C(=O)O)c1	L major viab 61
OCCN1CCN(CC(O)COCc2ccc3c(c2)OCO3)CC1 (stereo unspecified)	none
COP(=O)(OC)c1nc(-c2cccc3ccccc23)oc1N1CCCCC1	none (no result: HCT116 bCat-KO, HCT116 PTEN-null)
COCCOC(=O)/C=C1/NC(=O)CS1	none
COc1ccc(/C=C2\C(=O)N(c3nc(-c4ccc(Br)cc4)cs3)N=C2c2ccccc2)cc1	none (no result: TNAP act hiacc, HCT116 bCat-KO, TNAP inh hi DEA, TNAP inh no acc, HCT116 PTEN-null)
COc1cc(-c2cc(C(=O)Nc3ccc(S(=O)(=O)NCc4ccco4)cc3)c3ccccc3n2)cc(OC)c1OC	L major viab 75.8
CCC(C)NC(=O)C(=O)NCc1ccccn1 (stereo unspecified)	none (no result: HCT116 bCat-KO, HCT116 PTEN-null)
C(=N\Nc1nc(N2CCCC2)nc(N2CCCC2)n1)/c1ccccc1OCc1ccccc1	none (no result: HCT116 bCat-KO, HCT116 PTEN-null)
CCC(=O)NC(=S)NNC(=O)c1ccc([N+](=O)[O-])cc1	L major viab 97
Cc1ccc(-c2nc(N3CCOCC3)sc2C(=O)N2CCCCC2)cc1	none
C/C(=N\NC(N)=O)c1ccc(-n2ccnc2)cc1	none (no result: HCT116 bCat-KO, HCT116 PTEN-null)
CCN(CC)CC(=O)Nc1ccc(/C(C)=N/NC2=NCCN2)cc1	none (no result: HCT116 bCat-KO, HCT116 PTEN-null)
Cc1ccc(NC(=O)N2CCCC2)cc1Cl	L major viab 95 (no result: HCT116 bCat-KO, HCT116 PTEN-null)
COc1ccc(C2C3=C(CC(C)(C)CC3=O)OC(N)=C2[N+](=O)[O-])cc1 (stereo unspecified)	none
Cc1no[n+]([O-])c1COc1cccc(/C=C2\N=C(c3ccccc3)OC2=O)c1	L major viab 64
Cc1ccc(C(c2nnnn2Cc2ccccc2)N2CCN(Cc3ccccc3)CC2)cc1 (stereo unspecified)	L major viab 92
CC1CN(c2cc(-c3ccccc3)c3ccccc3n2)CC(C)O1 (stereo unspecified)	L major viab 100
CC(C)(C)SCCNC(=O)CSc1ccccc1	none (no result: TNAP act hiacc, HCT116 bCat-KO, TNAP inh hi DEA, TNAP inh no acc, HCT116 PTEN-null)
CN(C)c1ccc(C(=S)NCc2ccco2)cc1	none
CCOC(=O)c1ccc(-n2ccnc2)c(NC(=O)c2ccc(Cl)cc2)c1	L major viab 81
Cc1noc(NS(=O)(=O)c2ccc(NC(=O)C34CC5CC(C3)CC(n3cnc(Br)n3)(C5)C4)cc2)c1C	none
CCOC(=O)C1CCN(CC(O)COCc2ccc3c(c2)OCO3)CC1 (stereo unspecified)	L major viab 86 (no result: HCT116 bCat-KO, HCT116 PTEN-null)
O=C(CNC(=O)c1ccc(N2C(=O)c3ccccc3C2=O)cc1)OCC(=O)c1ccccc1	L major viab 62.3
CCCCCOc1ccc(Cl)cc1CN1CCOCC1	L major viab 79.6

Screening data (PubChem)
